These results are taken from ChEMBL document CHEMBL4513216, “Probing the Open Global Health Chemical Diversity Library for Multistage-Active Starting Points for Next-Generation Antimalarials” (ACS Infect Dis, 2020).

A short description of this data set: Toxicity liver stage against HepG2, at 10uM. As to conditions: human, HepG2-A16-CD81EGFP cells; read-out: INHIBITION
It counts as cell-based. More on the design: test concentration 10 uM, cell line HepG2-A16-CD81EGFP. A digest of the protocol:
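Uninfected HepG2-A16-CD81EGFP cells, 3 × 10^3 per well, 1536-well, plated on prespotted compound at 10 μM final, parasite-free screening media added to match infected plates; puromycin 10 μM positive, DMSO 0.5% negative; run in parallel with 48 h PbLuc assay at 37 °C, 5% CO2; viability by CellTiter-Glo luminescence, normalized to controls.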
`c1ccc(CCCN2CC[C@H](c3nnc(-c4cccnc4)o3)C2)cc1`: the cytotoxicity at 10 µM was -6.1%. For the compound `Cc1nn(C)cc1C1CC(=O)Nc2c1cnn2C` (configuration not stated), the cytotoxicity at 10 µM came out at 2.8%.

For the compound `COc1nn(C)cc1-c1nnc(SCc2cccnc2)n1C`, the cytotoxicity at 10 µM is -2.06%.

As for `O=C(c1cnn2c1OCCC2)N1CCC(Cc2ccccc2)CC1`, the cytotoxicity at 10 µM was determined as 0.524%. Take `COCC1CN(CC2CC2)Cc2ncn(CC3CC3)c21` (configuration not stated): the cytotoxicity at 10 µM was determined as 4.42%. Then `CCOC[C@@H]1CC[C@H]2[C@H](CCN2C(=O)c2ccncc2F)O1`, with -2.86%. `CCn1cc(C(=O)Nc2cc(C(=O)OC)ccc2C(=O)OC)cn1`: the cytotoxicity at 10 µM is -1.2%. For the compound `CN(C)CCCNC(=O)CNC(=O)N1CCc2c([nH]c3ccccc23)C1`, the cytotoxicity at 10 µM was 3.33%.

`O=C(COc1coc(CN2CCCCC2)cc1=O)Nc1ccc(Cl)cc1`: the cytotoxicity at 10 µM was 3.48%. Regarding `CCOc1ccc(C2CC(=O)Nc3c2c(=O)nc2sccn32)cc1` (configuration not stated), the cytotoxicity at 10 µM was -12.7%. Regarding `CN(C(=O)Cn1nc(-c2ccc(F)cc2)ccc1=O)C1CCS(=O)(=O)C1` (configuration not stated), the cytotoxicity at 10 µM is -3.57%. For `CCOCCCNC(=O)c1nnn(Cc2ccccc2)c1OC`, the cytotoxicity at 10 µM was found to be 9.32%. Then `Cc1noc(C)c1C(=O)N1CCC(c2cc3cnccc3[nH]2)CC1`, with 7.07%; and `CCc1cc(O)n2nc(C3CCN(C(=O)c4cccnc4)CC3)cc2n1`, with 7.09%; and `COc1ccc2c(c1)C(=O)NC1(CC2)CCN(Cc2ccc(F)cc2)C1` (configuration not stated), with 8.16%. `O=C1CN(C(=O)C2CN(c3cccc(F)c3)CCO2)CCN1` (configuration not stated): the cytotoxicity at 10 µM amounted to 5.37%. For `COCCN1CCCC(c2nc(C)n3c(C)c(C)sc23)C1` (configuration not stated), the cytotoxicity at 10 µM was -21.5%. Then `Cc1c(C2CCCN(C(=O)OC(C)(C)C)C2)n2c(nc1=O)CCC2` (configuration not stated), with -16%; and `CNC(=O)C1(c2cnccn2)CCCN1C(=O)c1ccccc1F` (configuration not stated), with -17.1%; and `CNC(=O)C1(c2cnccn2)CCCN1C(=O)c1cccc(C)n1` (configuration not stated), with -18.6%.

Turning to `O=C(c1cncc(Br)c1)N1CCC(O)(Cn2ccc3ccncc32)CC1`, the cytotoxicity at 10 µM came out at 2.44%. With `Cc1ccc2nc(C3CCCN(CC(C)C)C3)nc(O)c2c1` (configuration not stated), the cytotoxicity at 10 µM was determined as 5.48%. Then `O=C(CCc1nc(-c2cccnc2)no1)N(CC1CCOC1)C1CC1` (configuration not stated), with 10.8%.

As for `N#CCCCS(=O)(=O)NC1(c2cccc(Cl)c2)CC1`, the cytotoxicity at 10 µM is -1.39%. Consider `CCN(CC)C(CNC(=O)c1ccnc(N(C)C)c1)c1ccsc1` (configuration not stated), for which the cytotoxicity at 10 µM is -149%. Then `Cc1cccnc1NC(=O)c1ccc(F)c(S(=O)(=O)N2CCC2)c1`, with 4.5%; and `CCSCCC(=O)NCc1cnn(-c2ccc(F)cc2F)c1`, with -5.61%; and `COc1cc2c(cc1OC)CN(C(=O)NC(C)c1nncn1C)CC2` (configuration not stated), with -4.54%.

Regarding `CN(c1ccccc1)S(=O)(=O)c1cc2c(c(C(=O)O)c1)OCCO2`, the cytotoxicity at 10 µM is -9.47%. As to `CC(NC(=O)Nc1ccccc1CN1CCOCC1)c1nccs1` (configuration not stated), the cytotoxicity at 10 µM came to 2.1%. As for `CS(=O)(=O)c1ccc(OCCNCc2ccc(F)cc2)cc1`, the cytotoxicity at 10 µM is -8.86%. Then `O=C(NCCOc1ncc(Cl)cc1Cl)NCc1ccncc1`, with -1.86%; and `CCc1nc2n(n1)CCCC2NC(=O)Nc1cc(OC)ccc1C` (configuration not stated), with 12.7%. Then `CN(CC(F)(F)F)C(=O)CNC(=O)Cc1ccccc1O`, with 6.31%.

As to `COc1ccc(C2CCCN2C(=O)c2cc3c([nH]c2=O)CCC3)cc1` (configuration not stated), the cytotoxicity at 10 µM is -10.7%. Turning to `Cc1ccsc1CNC(=O)NC1CCCc2c1cnn2CCO` (configuration not stated), the cytotoxicity at 10 µM came out at 3.33%. Then `CN(Cc1cccc(F)c1)C(=O)CN1CCCCC1Cn1cncn1` (configuration not stated), with -8.25%. With `c1ccc(C2CCCN2Cc2nnnn2C2CC2)cc1` (configuration not stated), the cytotoxicity at 10 µM was -5.04%. For `O=C1CCCN1Cc1nnc2n1CCN(Cc1ccco1)C2`, the cytotoxicity at 10 µM was 0.686%. Then `CCS(=O)(=O)N1CCN(CCOC)c2ncccc2C1`, with 4.37%; and `CCCS(=O)(=O)N1CC[C@H]2O[C@H](c3nnc(C)o3)CC[C@H]21`, with -77.4%.

Take `CCOCC1CN(S(=O)(=O)C2CC2)Cc2cnn(C)c21` (configuration not stated): the cytotoxicity at 10 µM was -66.8%.

Regarding `O=C(NCC1Cn2nnc(-c3ccsc3)c2CO1)c1ccc[nH]1` (configuration not stated), the cytotoxicity at 10 µM was determined as 2.28%. Then `CCO[C@H]1CN(C(=O)c2ccnnc2)[C@@H]2COC[C@H]12`, with 0.403%; and `Cn1ccnc1CN1CC[C@@H](NS(C)(=O)=O)[C@@H]1Cc1cccnc1`, with 8.54%; and `CN(C)C[C@@H]1CN(C(=O)Cc2ccc3ccccc3c2)C[C@@H]1CO`, with -8.4%.

Turning to `Cc1ccc2[nH]c(CN(C)Cc3ccccc3C(=O)O)nc2c1`, the cytotoxicity at 10 µM came out at 7.01%. Take `CC(NC(=O)c1cn(CCC2CCCCC2)nn1)c1cnn(C)c1` (configuration not stated): the cytotoxicity at 10 µM came out at 6.2%.

As for `COc1ccc2nc(O)c(CN(C)Cc3ncc[nH]3)cc2c1`, the cytotoxicity at 10 µM is 0.55%. Then `Cc1ccc(CCNC(=O)Cn2nc(C)n(Cc3ccccc3)c2=O)o1`, with 1.33%; and `O=C(O)[C@@H]1CN(C(=O)c2ccc(Cl)cc2)C[C@H]1c1cccc(F)c1`, with -132%. As to `CC(=O)c1cc(CN2C[C@@H](N(C)C)[C@H](C(C)C)C2)cs1`, the cytotoxicity at 10 µM was found to be 0.305%. Consider `CNc1nc(C(=O)NCc2cccnc2N(C)C2CCCCC2)cs1`, for which the cytotoxicity at 10 µM was -5.35%. Then `COc1cccc(C(=O)N2C[C@@H](C(=O)O)[C@H](c3ccccc3C)C2)c1`, with 0.291%. With `Cc1oc(-c2cccc(F)c2F)nc1CN(CCO)C(C)C`, the cytotoxicity at 10 µM was -15.2%. In the case of `CC(CO)CN(Cc1ccccc1)C(=O)c1csc(CN(C)C)n1` (configuration not stated), the cytotoxicity at 10 µM was -8.69%. Then `Cc1cccnc1CN1CCN(C(=O)c2cc(Cl)c[nH]c2=O)CC1`, with 6.22%. Then `COc1ccc(C)cc1-n1cnnc1C1CCOCC1`, with 11.2%. Turning to `OC(CNc1ncnc2c1CCNCC2)C(F)(F)F` (configuration not stated), the cytotoxicity at 10 µM was -4.92%.

On to `CCCC(C)CN1CCC(n2cc(CCCO)nn2)CC1` (configuration not stated), for which the cytotoxicity at 10 µM came to 3.22%. Then `CCSCCNC(=O)C(c1cccc(C)c1)N(C)C` (configuration not stated), with -23%. Then `OC1(CN2CCCC2)CCCN(Cc2ccc(F)cc2Cl)C1` (configuration not stated), with 20.9%. Take `Cc1cnn(C(C)C2CC2)c1NC(=O)c1cnccn1` (configuration not stated): the cytotoxicity at 10 µM is -5.39%. Then `CN(Cc1nccs1)c1nc(-c2ccccn2)nc2c1CCNCC2`, with -14%; and `CCCn1nccc1C(=O)N1CCCN(CCCc2ccccc2)CC1`, with -2.06%; and `Cc1nc2n(n1)CC(NCc1cc(Cl)c3c(c1)OCCO3)CC2` (configuration not stated), with -6.14%. Then `O=C(CCN1CCOC1=O)Nc1cnn(-c2ccccc2Cl)c1`, with -3.39%; and `COc1ccccc1C(O)CNC(=O)NCc1csc(C)n1` (configuration not stated), with -5.34%. For the compound `Cc1noc(C)c1S(=O)(=O)NC(=O)COc1cccc(C(C)C)c1`, the cytotoxicity at 10 µM was -10.7%.

Consider `NC(=O)CN1CCN(C(=O)c2cc(Cl)cc3cccnc23)CC1`, for which the cytotoxicity at 10 µM was -9.19%.

Regarding `CCn1ccnc1CN1CCCN(C(=O)c2scnc2C)CC1`, the cytotoxicity at 10 µM was -7.77%. As to `CC(C)c1nnc2n1CCN(CCC(=O)N1CCc3ccccc31)C2`, the cytotoxicity at 10 µM is -21.1%. Then `O=C(Cc1ccccc1)N1CCN(CC(O)c2ccc(F)cc2)CC1` (configuration not stated), with -13.8%; and `Cc1nn(C)c(C)c1C1CCCN1Cc1ccc(C(N)=O)cc1` (configuration not stated), with -1.01%.

`CC(NC(=O)N1CCC(c2ccccc2)CC1)c1nncn1C` (configuration not stated): the cytotoxicity at 10 µM is -10.3%. On to `Cn1nc2c(cc1=O)CN(Cc1nc(-c3cccnc3)no1)CC2`, for which the cytotoxicity at 10 µM was -14.6%. Then `Cc1cnn(CC(C)NCc2ccccc2OCc2cccnc2)c1` (configuration not stated), with -12.9%; and `Cc1cnn(CC2CCCN2Cc2nnc(C3CC3)n2C)c1` (configuration not stated), with -12.2%. `CCn1ccnc1CN1CCCN(C(=O)Cc2ccccc2C)CC1`: the cytotoxicity at 10 µM is -1.99%. Then `O=C(Cc1ccccn1)N1CCN(C(=O)CC2CCCCC2)CC1`, with 5.35%.

As to `CCC(C)C(=O)NCc1ccc(-n2cncn2)nc1` (configuration not stated), the cytotoxicity at 10 µM is 8.85%. Then `Cc1ccc(C)c(NC(=O)C(C)N2CCCN(c3nccs3)CC2)c1` (configuration not stated), with -19.8%; and `O=C(CCN1CCCN(c2nccs2)CC1)NCC1CCCCC1`, with -5.1%. Then `O=C(c1ccc(O)c(Cl)c1)N1CCC(c2n[nH]c(C3CC3)n2)CC1`, with 6.91%; and `CC(C)c1nc(CN2CCN(C(C)c3nc(C4CC4)no3)CC2)no1` (configuration not stated), with 6.54%. Then `Cc1nc(CN2CCCN(CC(=O)Nc3cccnc3)CC2)no1`, with 2.31%; and `CCCC(=O)N1CCc2c(CNS(C)(=O)=O)cncc2C1`, with 4.36%; and `c1cnc(NC[C@H]2OC[C@@H]3CCN(Cc4ccsc4)C[C@@H]32)nc1`, with -2.01%. Turning to `CCN1CCC2(COCc3cnc(NCC4CC4)nc32)C1` (configuration not stated), the cytotoxicity at 10 µM was -12.9%. Turning to `COCC1CN(Cc2cccnc2)Cc2nnn(CC3CC3)c21` (configuration not stated), the cytotoxicity at 10 µM was -0.0925%. As to `CNC(=O)c1cc2c(nc1N(C)C)CCN(C)CC2`, the cytotoxicity at 10 µM was -149%. Turning to `COCC1CN(c2ccc(C)nn2)Cc2cnn(CC3CCOCC3)c21` (configuration not stated), the cytotoxicity at 10 µM worked out at 4.62%. Turning to `CN(C)c1cc(C2CCCNC2)ccn1` (configuration not stated), the cytotoxicity at 10 µM is -2.68%.

As to `O=C(C1=CC2(CCN(CCO)CC2)c2ccccc21)N1CCCC1`, the cytotoxicity at 10 µM was -1.16%. As for `COCCN1CCCn2c(nc(Cn3cncn3)cc2=O)C1`, the cytotoxicity at 10 µM was determined as 3.39%. Regarding `O=C(NCCn1nc(C2CCNC2)c2cccnc21)C1CC1` (configuration not stated), the cytotoxicity at 10 µM was -25.8%. Then `Cn1ccc(C(=O)NC2CCC23CCN(C(=O)c2ccncc2)CC3)c1` (configuration not stated), with -9.84%.
